Results published in paper PMC4690987 (Journal of Medicinal Chemistry, 2015).

Assays:
Cytotoxicity assay = type: cell-based; details: human, uninfected (mock-infected) TZM-bl cells
Method in brief: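 Run in parallel with the antiviral assay, under the same conditions but on uninfected TZM-bl cells (1 ×10^4 cells/well, seeded overnight, test compound in serial dilution, 37 °C, 48 h). Viability was read by MTT absorbance. CC50 was the concentration that reduced absorbance of mock-infected cells by 50%.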

HIV-1 NL4-3 strain [1] = assay: Antiviral assay in HIV-1 infected TZM-bl cells; type: cell-based; details: for SI HIV-1 strain NL4-3: CC50 value/IC50 value; for IC50: read-out: IC50 HIV-1 strain NL4-3, MOI 0.5, 48 h, LTR-luciferase signal
Method in brief: (§1)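 TZM-bl cells (HeLa expressing CD4 and CCR5, with LTR-driven luciferase and β-galactosidase) were seeded at 1 ×10^4 cells/well in DMEM/10% FBS and left to adhere overnight. Cells were infected with HIV-1 NL4-3 or BaL at MOI 0.5, treated with serial dilutions of test compound, and incubated at 37 °C for 48 h. IC50 was taken as 50% inhibition of LTR-luciferase signal. CC50 came from parallel MTT on mock-infected cells. SI = CC50/IC50.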

HIV-1 BaL strain = assay: Antiviral assay in HIV-1 infected TZM-bl cells; type: cell-based; details: for SI HIV-1 strain BaL: CC50 value/IC50 value; for IC50: read-out: IC50 HIV-1 strain BaL, MOI 0.5, 48 h, LTR-luciferase signal
Method in brief: as §1

LTR-IV G4 [2] = assay: SPR analysis; parameters: species or system HIV-1; details: read-out: KD LTR-IV G4 (SPR); 25 °C, HEPES-KCl buffer, 1:1 binding model
Method in brief: (§2)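 5′-biotinylated oligonucleotides folded (95 °C for 5 min, cooled to room temperature), diluted to 30 nM and captured on a streptavidin chip to about 500 RU, with an empty reference cell. Running buffer was 0.01 M HEPES pH 7.4, 0.2 M KCl, 3 mM EDTA. Test compound run at 25–200 nM, 30 μL/min, with 280 s contact and 360 s dissociation. Surface regenerated with 10 mM glycine pH 2.0. Sensorgrams buffer-corrected and fitted to a 1:1 model. At least two independent runs, χ2 below 0.2.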

LTR-IV G4 [3] = assay: FRET melting assay; type: binding, HIV-1; details: for stabilization (ΔTm, FRET) at 4-fold c-exNDI:DNA molar ratio: 25 °C is the maximum increase measurable, data not shown; for difference in stabilization of LTR-IV G4s vs hTel G4: FRET, equimolar amounts
Method in brief: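 Oligonucleotide labelled with FAM at the 5′ end and TAMRA at the 3′ end, 0.25 μM, folded in lithium cacodylate buffer with 100 mM potassium, plus equimolar test compound. After equilibration at 4 °C, FAM emission was followed from 30 to 95 °C at 1 °C/min. Profiles were normalized, and Tm was the temperature at 0.5 normalized fluorescence.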

TZM-bl cells = details: values previously reported ref 27; cited from earlier work
HIV-1 NL4-3 strain [4] = details: previous work ref 27, 30; cited from earlier work
c-myc G4 = assay: ESI-MS competition assay; type: binding; details: 2-fold molar excess of compound
Method in brief: (§3)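 G4 oligonucleotides heat-denatured and folded overnight at room temperature in 10 mM KCl, 150 mM trimethylammonium acetate pH 6.8. Equimolar pairs of G4s incubated overnight at 4 °C with 2-fold excess test compound, then injected via HPLC into ESI-MS. Binding affinity = bound/(free + bound) ×100, from reconstructed-ion chromatogram areas. Bound includes one or two ligands; free includes K+ adducts.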

LTR-III G4 [5] = assay: Circular dichroism; type: binding, HIV-1; details: 4:1 c-exNDI:DNA ratio, label-free oligonucleotide
Method in brief: (§4)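 Unlabelled oligonucleotide, final 4 μM, in 10 mM lithium cacodylate pH 7.4 with 100 mM KCl, annealed at 95 °C for 5 min, then cooled gradually to room temperature. Test compound added to a final 16 μM. CD spectra taken at 230–320 nm (5 mm cell, average of 2 scans, buffer-corrected) while heating 20–95 °C at 5 °C/min. Tm calculated by van't Hoff two-state fit.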

LTR-IV G4 [6] = assay: ESI-MS competition assay; type: binding, HIV-1; details: 2-fold molar excess of compound
Method in brief: as §3

[7] = test system: M4 + 5 mutant LTR promoter (non-G4-forming); assay: Luciferase reporter assay in 293T cells; type: cell-based, HIV-1; details: increasing amounts of 2, 24 h
Method in brief: (§5)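 HEK293T cells, 9 ×10^4 per well, transfected 24 h after seeding with 100 ng of a promoterless Luc2 vector carrying the wt or M4+5 (G4-abolishing double point mutant) HIV-1 LTR. Test compound added 1 h after transfection at various concentrations for 24 h. Luciferase activity measured. Cells lysed in RIPA, and signals normalized to total protein (BCA).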

HIV-1 LTR promoter = assay: LTR-EGFP reporter assay in HeLa-Tat-III/LTR/d1EGFP cells; type: cell-based; details: noncytotoxic concentrations of 2 (62.5–250 nM), 48 h, FACS
hTel G4 [8] = assay: Circular dichroism; type: binding, human; details: 4:1 c-exNDI:DNA ratio, label-free oligonucleotide
Method in brief: as §4

hTel G4 [9] = assay: SPR analysis; parameters: species or system human; details: read-out: KD hTel G4 (SPR); 25 °C, HEPES-KCl buffer, 1:1 binding model
Method in brief: as §2

LTR-IV G4 [10] = assay: Circular dichroism; type: binding, HIV-1; details: 4:1 c-exNDI:DNA ratio, label-free oligonucleotide
Method in brief: as §4

LTR-III G4 [11] = assay: ESI-MS competition assay; type: binding, HIV-1; details: 2-fold molar excess of compound
Method in brief: as §3

[12] = test system: LTR-III, LTR-IV, and hTel templates; assay: Taq polymerase stop assay; type: biochemical; details: 2 at 3.1–25.0 nM, K+ 100 mM
Method in brief: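 A 5′-end-labelled primer was annealed to each template in lithium cacodylate buffer, with or without 100 mM KCl, by heating to 95 °C for 5 min and cooling gradually to room temperature so the templates folded into G4. A template unable to form G4 served as a control. Taq extension was run with or without test compound, and polymerase stop regions were read from the products.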

wt LTR promoter = assay: Luciferase reporter assay in 293T cells; type: cell-based, HIV-1; details: increasing amounts of 2, 24 h
Method in brief: as §5

c-kit2 G4 = assay: ESI-MS competition assay; type: binding; details: 2-fold molar excess of compound
Method in brief: as §3

HIV-1 NL4-3 = assay: HIV-1 entry assay; type: cell-based; details: TZM-bl cells, virus production at 31 h pi; 2 50–100 nM, AZT 0.5 μg/mL, DS 100 μg/mL
Method in brief: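 TZM-bl cells (HeLa stably expressing CD4, CCR5 and HIV-1 LTR-driven luciferase) were grown in DMEM/10% FBS. Cells were seeded at 1 × 10^4 per well and allowed to adhere overnight, then infected with HIV-1 NL4-3 at MOI 0.5 and kept at 37 °C. Test compound or reference agents were added at 0, 1 or 2 h pi. At 31 h cells were PBS-washed and virus production was read as LTR-luciferase RLU.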

LTR-III G4 [13] = assay: SPR analysis; parameters: species or system HIV-1; details: read-out: KD LTR-III G4 (SPR); 25 °C, HEPES-KCl buffer, 1:1 binding model
Method in brief: as §2

hTel G4 [14] = assay: ESI-MS competition assay; type: binding, human; details: 2-fold molar excess of compound
Method in brief: as §3

Molecule | CC50 (Cytotoxicity assay) [nM] | SI HIV-1 strain NL4-3 (HIV-1 NL4-3 strain [1]) | SI HIV-1 strain BaL (HIV-1 BaL strain) | IC50 (HIV-1 BaL strain) [nM] | IC50 (HIV-1 NL4-3 strain [1]) [nM] | Kd (LTR-IV G4 [2]) [nM] | stabilization (ΔTm, FRET) at 4-fold c-exNDI:DNA molar ratio (LTR-IV G4 [3]) | difference in stabilization of LTR-IV G4s vs hTel G4 (LTR-IV G4 [3]) [°C] | binding affinity cell G4 (myc) (c-myc G4; competing G4s LTR-III/myc) | binding affinity cell G4 (myc) (c-myc G4; competing G4s LTR-IV/myc) | binding affinity LTR-IV (LTR-IV G4 [6]; competing G4s LTR-III/LTR-IV) | binding affinity LTR-IV (LTR-IV G4 [6]; competing G4s LTR-IV/hTel) | binding affinity LTR-IV (LTR-IV G4 [6]; competing G4s LTR-IV/kit) | binding affinity LTR-IV (LTR-IV G4 [6]; competing G4s LTR-IV/myc) | binding affinity LTR-III (LTR-III G4 [11]; competing G4s LTR-III/LTR-IV) | binding affinity LTR-III (LTR-III G4 [11]; competing G4s LTR-III/kit) | binding affinity LTR-III (LTR-III G4 [11]; competing G4s LTR-III/myc) | binding affinity cell G4 (kit) (c-kit2 G4; competing G4s LTR-III/kit) | binding affinity cell G4 (kit) (c-kit2 G4; competing G4s LTR-IV/kit) | antiviral activity as a function of time of addition (0, 1, 2 h pi) (HIV-1 NL4-3) | further results
CN(C)CCCn1c(=O)c2cc(Br)c3c(=O)n(CCCN(C)C)c(=O)c4c5[nH]c6ncccc6[nH]c5c(c1=O)c2c34 [Compound 8] | 458 ± 54 | 7.2 | – | – | – | – | – | – | – | – | – | – | – | – | – | – | – | – | – | – | –
CN(C)CCCn1c(=O)c2cc(Br)c3c(=O)n(CCCN(C)C)c(=O)c4c5[nH]c6ccccc6[nH]c5c(c1=O)c2c34 [Compound 3] | 343 ± 32.2 | – | 11 | 32.5 ± 7.1 | 15.7 ± 2.1 | 6.6 | above 25 °C | ≥ 6 | – | – | – | – | – | – | – | – | – | – | – | – | –
CN(C)c1ccc(Nc2c3ccc(NC(=O)CCN4CCCC4)cc3nc3cc(NC(=O)CCN4CCCC4)ccc23)cc1.Cl.Cl.Cl [Compound 1, BRACO-19] | – | >3.5 | – | – | – | – | – | – | – | – | – | – | – | – | – | – | – | – | – | – | CC50 (TZM-bl cells): > 12000 nM; IC50 (virus production in infected cells) (HIV-1 NL4-3 strain [4]): low μM range; average selectivity index (SI) (HIV-1 NL4-3 strain [4]): 12
CN(C)CCCn1c(=O)c2ccc3c(=O)n(CCCN(C)C)c(=O)c4c5[nH]c6ccccc6[nH]c5c(c1=O)c2c34 [Compound 2] | 532 ± 11.7 | 40 | 14 | 36.2 ± 4.3 | 13.2 ± 0.1 | 6.1 | above 25 °C | ≥ 6 | 45 | 44 | 25 | 52 | 25 | 25 | 71 | 33 | 39 | 12 | 9 | No significant difference in the activity of the compound was observed at the tested times | stabilization of LTR-III G4 by CD (LTR-III G4 [5]): higher than 27 °C; effect on non-G4-forming mutant LTR (M4 + 5) luciferase activity [7]: no effect; inhibition of mean EGFP levels (LTR promoter activity) (HIV-1 LTR promoter): up to 60%; stabilization of hTel G4 by CD (hTel G4 [8]): 19.9 °C; Kd (hTel G4 [9]): 13.1 nM; stabilization of LTR-IV G4 by CD (LTR-IV G4 [10]): higher than 27 °C; Taq polymerase stop site [12]: intense stop site at the most 3′ G tract in each G4-forming template; inhibition of wt LTR luciferase activity (wt LTR promoter): up to 65%; Kd (LTR-III G4 [13]): 3.2 nM; binding affinity cell G4 (hTel) (hTel G4 [14]; competing G4s LTR-III/hTel): 10; binding affinity cell G4 (hTel) (hTel G4 [14]; competing G4s LTR-IV/hTel): 25
dextran sulfate [DS] | – | – | – | – | – | – | – | – | – | – | – | – | – | – | – | – | – | – | – | exhibited antiviral effect only when added at 0 h pi | –
CN(C)CCCn1c(=O)c2ccc3c(=O)n(CCCN(C)C)c(=O)c4c5[nH]c6cc([N+](=O)[O-])ccc6[nH]c5c(c1=O)c2c34 [Compound 4] | 188 ± 4.08 | – | – | – | – | – | above 25 °C | – | 37 | 45 | 68 | 75 | 55 | 71 | 80 | 54 | 51 | 18 | 23 | – | binding affinity cell G4 (hTel) (hTel G4 [14]; competing G4s LTR-III/hTel): 10; binding affinity cell G4 (hTel) (hTel G4 [14]; competing G4s LTR-IV/hTel): 18
